From ChEMBL document CHEMBL1139802, “Pyrazole inhibitors of HMG-CoA reductase: an attempt to dramatically reduce synthetic complexity through minimal analog re-design” (Bioorg Med Chem Lett, 2007)
pIC50: −log10 of the molar value.

Tests used:
[1] = test system: L6; experiment: Inhibition of cholesterol synthesis in L6 myocytes; assay type: functional, cell-based; conditions: Rattus norvegicus
[2] = Inhibition of cholesterol synthesis in rat hepatocytes; assay type: functional, cell-based; conditions: Hepatocyte
[3] = biological target: T1, 3-hydroxy-3-methylglutaryl-coenzyme A reductase (Rattus norvegicus, UniProt P51639); experiment: Inhibition of HMG-CoA reductase in rat liver microsomes; design: species or system Microsome
T1 sequence (P51639 whole entry): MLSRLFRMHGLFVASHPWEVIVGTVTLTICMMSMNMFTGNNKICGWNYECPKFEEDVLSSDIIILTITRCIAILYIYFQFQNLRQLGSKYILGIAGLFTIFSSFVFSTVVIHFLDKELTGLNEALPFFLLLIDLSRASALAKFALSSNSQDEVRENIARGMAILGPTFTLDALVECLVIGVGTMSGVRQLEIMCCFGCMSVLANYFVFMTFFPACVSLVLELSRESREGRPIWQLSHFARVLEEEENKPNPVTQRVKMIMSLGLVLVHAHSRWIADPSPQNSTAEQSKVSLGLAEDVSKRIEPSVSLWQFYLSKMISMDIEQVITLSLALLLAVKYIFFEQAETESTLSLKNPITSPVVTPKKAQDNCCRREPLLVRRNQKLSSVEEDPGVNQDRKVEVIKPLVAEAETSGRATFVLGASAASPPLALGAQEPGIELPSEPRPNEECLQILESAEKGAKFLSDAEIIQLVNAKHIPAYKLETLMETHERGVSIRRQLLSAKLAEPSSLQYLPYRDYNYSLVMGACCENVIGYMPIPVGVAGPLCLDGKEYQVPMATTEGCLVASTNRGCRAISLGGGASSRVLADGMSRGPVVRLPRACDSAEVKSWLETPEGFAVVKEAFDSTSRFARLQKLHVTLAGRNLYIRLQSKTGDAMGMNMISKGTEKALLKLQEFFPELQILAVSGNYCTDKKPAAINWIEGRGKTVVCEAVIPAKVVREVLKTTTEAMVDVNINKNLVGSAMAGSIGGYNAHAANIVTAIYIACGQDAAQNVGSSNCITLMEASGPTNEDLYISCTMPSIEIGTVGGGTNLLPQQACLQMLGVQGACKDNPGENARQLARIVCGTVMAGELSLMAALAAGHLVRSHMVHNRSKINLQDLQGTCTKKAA

[4] = test system: Hamster; experiment: Inhibition of cholesterol synthesis in hamster at 10 mg/kg, po after 4 to 6 hrs relative to control; assay type: functional, Cricetinae; design: scale not given: the % may be the effect or the level left
Method in brief: (§1)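 Male Syrian Golden hamsters received a single oral 10 mg/kg dose. A bolus of sodium 14C-acetate was given at 2, 3 or 4 h post-dose, giving 2–4, 3–5 and 4–6 h windows. Label incorporated into plasma cholesterol was measured over the following 2 h. Results are reported as percent change in incorporation relative to vehicle-dosed animals.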

[5] = test system: Hamster; experiment: Inhibition of cholesterol synthesis in hamster at 10 mg/kg, po after 2 to 4 hrs relative to control; assay type: functional, Cricetinae; design: scale not given: the % may be the effect or the level left; method in brief: as §1
[6] = test system: Hamster; experiment: Inhibition of cholesterol synthesis in hamster at 10 mg/kg, po after 3 to 5 hrs relative to control; assay type: functional, Cricetinae; design: scale not given: the % may be the effect or the level left; method in brief: as §1

CC(C)c1c(C(=O)N(C)Cc2ccccc2)nn(-c2ccc(F)cc2)c1CC[C@@H](O)C[C@@H](O)CC(=O)O
pIC50 [1]: 5.54
pIC50 [2]: 9.51
pIC50 [3]: 8.21
Activity [4]: -16%
Activity [5]: -61%

CC(C)c1c(C(=O)N2CCCC2c2ccccc2)nn(-c2ccc(F)cc2)c1OC[C@@H](O)C[C@@H](O)CC(=O)O (some centres not stated)
pIC50 [1]: 5.36
pIC50 [2]: 8.10
pIC50 [3]: 7.85

CC(C)c1c(C(=O)N(C)Cc2cccc(F)c2)nn(-c2ccc(F)cc2)c1OC[C@@H](O)C[C@@H](O)CC(=O)O
pIC50 [1]: 5.61
pIC50 [2]: 8.72
pIC50 [3]: 7.85
Activity [4]: -1%
Activity [5]: -41%

COCc1cccc(CNC(=O)c2nn(-c3ccc(F)cc3)c(OC[C@@H](O)C[C@@H](O)CC(=O)O)c2C(C)C)c1
pIC50 [1]: 5.44
pIC50 [2]: 8.96
Activity [6]: -6%
pIC50 [3]: 7.51

CC(C)c1c(C(=O)N(C)CC2CCCCC2)nn(-c2ccc(F)cc2)c1OC[C@@H](O)C[C@@H](O)CC(=O)O
pIC50 [1]: 5.60
pIC50 [2]: 8.89
Activity [6]: 23%
pIC50 [3]: 8.21

CC(C)c1c(C(=O)N(C)Cc2ccc(F)c(F)c2)nn(-c2ccc(F)cc2)c1OC[C@@H](O)C[C@@H](O)CC(=O)O
pIC50 [1]: 5.34
pIC50 [2]: 8.10
Activity [6]: -5%
pIC50 [3]: 8.24

CC(C)c1c(C(=O)NCc2cccc(Cl)c2)nn(-c2ccc(F)cc2)c1OC[C@@H](O)C[C@@H](O)CC(=O)O
pIC50 [2]: 8.00
pIC50 [3]: 8.27

CC(C)c1c(C(=O)N(C)[C@H](C)c2ccccc2)nn(-c2ccc(F)cc2)c1OC[C@@H](O)C[C@@H](O)CC(=O)O
pIC50 [2]: 7.96
pIC50 [3]: 7.68

Cc1ccccc1CNC(=O)c1nn(-c2ccc(F)cc2)c(OC[C@@H](O)C[C@@H](O)CC(=O)O)c1C(C)C
pIC50 [1]: 5.55
pIC50 [2]: 9.06
pIC50 [3]: 7.77
Activity [4]: 39%

CC(C)c1c(C(=O)N(C)Cc2ccc(F)cc2)nn(-c2ccc(F)cc2)c1OC[C@@H](O)C[C@@H](O)CC(=O)O
pIC50 [1]: 5.55
pIC50 [2]: 8.42
pIC50 [3]: 7.74
Activity [4]: 91%

CC(C)c1c(C(=O)N(C)Cc2cccc(Cl)c2)nn(-c2ccc(F)cc2)c1OC[C@@H](O)C[C@@H](O)CC(=O)O
pIC50 [1]: 5.67
pIC50 [2]: 8.74
Activity [6]: 0%
pIC50 [3]: 8.08

CC(C)c1c(C(=O)NCc2ccccc2)nn(-c2ccc(F)cc2)c1OC[C@@H](O)C[C@@H](O)CC(=O)O
pIC50 [1]: 6.06
pIC50 [2]: 7.85
pIC50 [3]: 8.42
Activity [4]: 41%

Cc1ccc(CNC(=O)c2nn(-c3ccc(F)cc3)c(CC[C@@H](O)C[C@@H](O)CC(=O)O)c2C(C)C)cc1
pIC50 [1]: 6.10
pIC50 [2]: 8.96
pIC50 [3]: 8.60
Activity [4]: -15%
Activity [5]: -74%

COc1cc(CN(C)C(=O)c2nn(-c3ccc(F)cc3)c(OC[C@@H](O)C[C@@H](O)CC(=O)O)c2C(C)C)cc(OC)c1
pIC50 [2]: 8.15
pIC50 [3]: 7.37

COc1ccc(CNC(=O)c2nn(-c3ccc(F)cc3)c(OC[C@@H](O)C[C@@H](O)CC(=O)O)c2C(C)C)cc1
pIC50 [2]: 7.43
pIC50 [3]: 7.92

CC(C)c1nc(N(C)S(C)(=O)=O)nc(-c2ccc(F)cc2)c1/C=C/[C@@H](O)C[C@@H](O)CC(=O)O [ROSUVASTATIN]
pIC50 [1]: 6.68
pIC50 [2]: 9.64
pIC50 [3]: 8.68
Activity [4]: -46%
Activity [5]: -76%

Cc1cccc(CN(C)C(=O)c2nn(-c3ccc(F)cc3)c(OC[C@@H](O)C[C@@H](O)CC(=O)O)c2C(C)C)c1
pIC50 [1]: 4.73
pIC50 [2]: 8.60
pIC50 [3]: 7.43

Cc1ccc(CN(C)C(=O)c2nn(-c3ccc(F)cc3)c(OC[C@@H](O)C[C@@H](O)CC(=O)O)c2C(C)C)cc1
pIC50 [1]: 5.90
pIC50 [2]: 8.92
pIC50 [3]: 7.43

CC(C)c1c(C(=O)NCc2ccccn2)nn(-c2ccc(F)cc2)c1OC[C@@H](O)C[C@@H](O)CC(=O)O
pIC50 [2]: 8.12
pIC50 [3]: 7.60

CC(C)c1c(C(=O)N(C)Cc2cccc(F)c2)nn(-c2ccc(F)cc2)c1CC[C@@H](O)C[C@@H](O)CC(=O)O
pIC50 [1]: 5.72
pIC50 [2]: 9.80
pIC50 [3]: 8.39
Activity [4]: -12%
Activity [5]: -66%

CC(C)c1c(C(=O)N(C)Cc2cccc(C(F)(F)F)c2)nn(-c2ccc(F)cc2)c1OC[C@@H](O)C[C@@H](O)CC(=O)O
pIC50 [2]: 7.92
pIC50 [3]: 7.51

Cc1cccc(CNC(=O)c2nn(-c3ccc(F)cc3)c(OC[C@@H](O)C[C@@H](O)CC(=O)O)c2C(C)C)c1
pIC50 [1]: 6.55
pIC50 [2]: 9.00
pIC50 [3]: 8.31

CC(C)c1c(C(=O)NCCc2ccccc2)nn(-c2ccc(F)cc2)c1OC[C@@H](O)C[C@@H](O)CC(=O)O
pIC50 [1]: 6.12
pIC50 [2]: 7.85
pIC50 [3]: 7.82

COc1ccccc1CNC(=O)c1nn(-c2ccc(F)cc2)c(OC[C@@H](O)C[C@@H](O)CC(=O)O)c1C(C)C
pIC50 [2]: 7.08
pIC50 [3]: 7.66

CCN(Cc1ccccc1)C(=O)c1nn(-c2ccc(F)cc2)c(OC[C@@H](O)C[C@@H](O)CC(=O)O)c1C(C)C
pIC50 [1]: 5.58
pIC50 [2]: 8.33
pIC50 [3]: 7.85

CC(C)c1c(C(=O)N(C)Cc2ccccc2)nn(-c2ccc(F)cc2)c1OC[C@@H](O)C[C@@H](O)CC(=O)O
pIC50 [1]: 5.17
pIC50 [2]: 8.96
pIC50 [3]: 8.28
Activity [4]: 26%
Activity [5]: -49%

CC(C)c1c(C(=O)N(C)Cc2ccccc2F)nn(-c2ccc(F)cc2)c1OC[C@@H](O)C[C@@H](O)CC(=O)O
pIC50 [1]: 4.94
pIC50 [2]: 8.49
Activity [6]: -4%
pIC50 [3]: 8.06

COc1cccc(CN(C)C(=O)c2nn(-c3ccc(F)cc3)c(OC[C@@H](O)C[C@@H](O)CC(=O)O)c2C(C)C)c1
pIC50 [1]: 5.02
pIC50 [2]: 8.80
pIC50 [3]: 7.68
Activity [4]: 53%

CC(C)c1c(C(=O)NCc2ccc(Cl)cc2)nn(-c2ccc(F)cc2)c1OC[C@@H](O)C[C@@H](O)CC(=O)O
pIC50 [2]: 7.36
pIC50 [3]: 8.17

CC(C)c1c(C(=O)N(C)Cc2cccc(F)c2F)nn(-c2ccc(F)cc2)c1OC[C@@H](O)C[C@@H](O)CC(=O)O
pIC50 [1]: 6.07
pIC50 [2]: 8.55
pIC50 [3]: 7.85

CCCCNC(=O)c1nn(-c2ccc(F)cc2)c(OC[C@@H](O)C[C@@H](O)CC(=O)O)c1C(C)C
pIC50 [2]: 7.41
pIC50 [3]: 7.12

CCOc1cccc(CN(C)C(=O)c2nn(-c3ccc(F)cc3)c(OC[C@@H](O)C[C@@H](O)CC(=O)O)c2C(C)C)c1
pIC50 [1]: 5.45
pIC50 [2]: 8.55
pIC50 [3]: 7.80

CC(C)c1c(C(=O)NCc2cccc(F)c2F)nn(-c2ccc(F)cc2)c1OC[C@@H](O)C[C@@H](O)CC(=O)O
pIC50 [1]: 6.92
pIC50 [2]: 7.72
pIC50 [3]: 8.70

COc1cccc(CNC(=O)c2nn(-c3ccc(F)cc3)c(OC[C@@H](O)C[C@@H](O)CC(=O)O)c2C(C)C)c1
pIC50 [1]: 5.06
pIC50 [2]: 8.08
pIC50 [3]: 7.80
Activity [4]: 37%

CC(C)c1c(C(=O)NCC2CCCCC2)nn(-c2ccc(F)cc2)c1OC[C@@H](O)C[C@@H](O)CC(=O)O
pIC50 [2]: 7.25
pIC50 [3]: 7.77

CC(C)c1c(C(=O)NCc2ccccc2Cl)nn(-c2ccc(F)cc2)c1OC[C@@H](O)C[C@@H](O)CC(=O)O
pIC50 [1]: 5.07
pIC50 [2]: 7.12
pIC50 [3]: 8.02

CC(C)c1c(C(=O)N2CCCCC2)nn(-c2ccc(F)cc2)c1OC[C@@H](O)C[C@@H](O)CC(=O)O
pIC50 [1]: 4.49
pIC50 [2]: 8.42
pIC50 [3]: 7.33

CC(C)c1c(C(=O)N2CCC[C@H](c3ccccc3)C2)nn(-c2ccc(F)cc2)c1CC[C@@H](O)C[C@@H](O)CC(=O)O
pIC50 [1]: 6.51
pIC50 [2]: 9.55
Activity [6]: -57%
pIC50 [3]: 8.68
Activity [5]: -78%

CC(C)c1c(C(=O)N2CCC[C@H](c3ccccc3)C2)nn(-c2ccc(F)cc2)c1OC[C@@H](O)C[C@@H](O)CC(=O)O
pIC50 [1]: 5.95
pIC50 [2]: 8.82
pIC50 [3]: 8.32
Activity [5]: -15%

Cc1ccc(CNC(=O)c2nn(-c3ccc(F)cc3)c(OC[C@@H](O)C[C@@H](O)CC(=O)O)c2C(C)C)cc1
pIC50 [1]: 5.68
pIC50 [2]: 8.74
pIC50 [3]: 7.82
Activity [4]: 9%
Activity [5]: -30%
